Measured values as given in ChEMBL document CHEMBL4706642, “Discovery of a Potent Dual Inhibitor of Acetylcholinesterase and Butyrylcholinesterase with Antioxidant Activity that Alleviates Alzheimer-like Pathology in Old APP/PS1 Mice” (J Med Chem, 2021).
The source made the active and inactive calls.

Experiments:
[1] = target: Acetylcholinesterase (Homo sapiens, UniProt P22303); test: Inhibition of recombinant human AChE using acetylthiocholineiodide as substrate preincubated for 20 mins followed by substrate addition by Ellman's method
Acetylcholinesterase, sequence (P22303 whole entry): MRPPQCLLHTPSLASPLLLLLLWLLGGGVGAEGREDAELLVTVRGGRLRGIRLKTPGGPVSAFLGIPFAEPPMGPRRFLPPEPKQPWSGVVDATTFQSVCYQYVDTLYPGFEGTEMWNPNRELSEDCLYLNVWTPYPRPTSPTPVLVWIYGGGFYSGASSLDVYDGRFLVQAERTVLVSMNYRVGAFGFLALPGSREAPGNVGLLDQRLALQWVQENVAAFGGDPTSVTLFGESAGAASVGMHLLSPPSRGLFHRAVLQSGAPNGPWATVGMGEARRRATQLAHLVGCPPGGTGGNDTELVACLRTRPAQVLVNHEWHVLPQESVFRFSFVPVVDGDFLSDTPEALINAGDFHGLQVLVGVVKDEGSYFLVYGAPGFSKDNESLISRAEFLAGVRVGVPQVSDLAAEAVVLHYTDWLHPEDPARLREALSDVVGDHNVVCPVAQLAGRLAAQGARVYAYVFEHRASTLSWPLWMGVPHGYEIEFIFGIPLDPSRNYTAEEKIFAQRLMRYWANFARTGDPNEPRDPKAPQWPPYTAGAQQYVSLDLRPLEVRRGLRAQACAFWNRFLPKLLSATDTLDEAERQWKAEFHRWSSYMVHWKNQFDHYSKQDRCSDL
Method in brief: (§1)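 Enzyme was 0.02 U/mL human recombinant AChE or human serum BChE. Non-enzymatic hydrolysis was corrected. IC50 came from a % inhibition vs log[I] regression. Selectivity = IC50 hBChE/IC50 hAChE. Mean ± SEM of ≥2 experiments, each in duplicate/triplicate.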

[2] = target: Cholinesterase (Homo sapiens, UniProt P06276); test: Inhibition of human serum BChE using butyrylthiocholineiodide as substrate preincubated for 20 mins followed by substrate addition by Ellman's method; assay type: cell-free; method in brief: as §1
Cholinesterase, sequence (P06276 whole entry): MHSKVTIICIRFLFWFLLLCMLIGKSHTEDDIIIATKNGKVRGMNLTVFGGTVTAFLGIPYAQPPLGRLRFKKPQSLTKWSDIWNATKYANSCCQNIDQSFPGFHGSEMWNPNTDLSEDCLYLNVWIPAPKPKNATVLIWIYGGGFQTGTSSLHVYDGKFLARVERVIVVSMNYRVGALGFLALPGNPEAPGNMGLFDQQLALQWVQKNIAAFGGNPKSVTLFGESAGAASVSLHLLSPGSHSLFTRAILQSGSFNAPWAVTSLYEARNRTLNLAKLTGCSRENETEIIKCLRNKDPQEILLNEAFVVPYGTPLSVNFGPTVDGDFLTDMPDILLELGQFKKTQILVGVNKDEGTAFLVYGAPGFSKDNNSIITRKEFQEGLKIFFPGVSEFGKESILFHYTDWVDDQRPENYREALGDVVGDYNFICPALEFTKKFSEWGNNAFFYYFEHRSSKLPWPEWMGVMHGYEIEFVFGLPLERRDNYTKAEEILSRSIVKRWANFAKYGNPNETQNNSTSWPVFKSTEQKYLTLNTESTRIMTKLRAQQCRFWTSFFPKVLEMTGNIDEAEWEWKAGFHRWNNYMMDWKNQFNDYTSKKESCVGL

[3] = Selectivity index, ratio of IC50 for human serum BChE using butyrylthiocholineiodide as substrate to IC50 for recombinant human AChE using acetylthiocholine iodide as substrate
Method in brief: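 Ellman spectrophotometric assay in 0.1 M phosphate buffer, pH 8.0, with 340 μM DTNB. Enzyme was 0.02 U/mL human recombinant AChE or human serum BChE. […] Then 550 μM ATCh or BTCh was added, and A412 was followed for 210 s. Non-enzymatic hydrolysis was corrected. IC50 came from a % inhibition vs log[I] regression. Selectivity = IC50 hBChE/IC50 hAChE. Mean ± SEM of ≥2 experiments, each in duplicate/triplicate.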

[4] = Antioxidant activity assessed as DPPH radical scavenging activity incubated for 30 mins under dark condition by UV-Vis spectrophotometric analysis; assay type: functional
[5] = Permeability of the compound in PBS/EtOH buffer (70:30) by PAMPA-BBB assay; assay type: ADME; settings: read-out: permeability
Method in brief: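 PAMPA-BBB permeability, reported as Pe in 10⁻⁶ cm s⁻¹, with CNS+ defined as Pe > 5.1. Mean ± SD of three experiments, each in triplicate.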

[6] = Drug distribution in wild type C57BL6 mouse liver at 2 mg/kg, ip thrice a week for 2 weeks observed after 4 hrs post last dose by HPLC/MS/MS analysis; assay type: ADME, organism-based; settings: in vivo, 336 h
[7] = Drug concentration in wild type C57BL6 mouse brain at 2 mg/kg, ip thrice a week for 2 weeks observed after 4 hrs post last dose by HPLC/MS/MS analysis; settings: brain
[8] = Drug concentration in wild type C57BL6 mouse plasma at 2 mg/kg, ip thrice a week for 2 weeks observed after 4 hrs post last dose by HPLC/MS/MS analysis; settings: plasma
[9] = test system: Mus musculus; test: Memory enhancement effect in 11 months old APP/PS1 double mutant-transgenic mouse model assessed as number of trials required to reach criterion at 2 mg/kg, ip administered thrice a week for 4 weeks measured on trail day 1 by memory flexibility text; assay type: functional
Method in brief: (§2)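 Memory flexibility test in male APP/PS1 mice treated i.p. with 2 mg/kg in saline (or vehicle), three times weekly for 4 weeks. The number of trials to reach criterion was counted on each testing day over 4 days. Mean ± SEM, n = 7 per group; one-way ANOVA with Bonferroni post hoc.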

[10] = test system: Mus musculus; test: Memory enhancement effect in 11 months old APP/PS1 double mutant-transgenic mouse model assessed as number of trials required to reach criterion at 2 mg/kg, ip administered thrice a week for 4 weeks measured after 4 days by memory flexibility text; assay type: functional; method in brief: as §2
[11] = test system: Mus musculus; test: Antialzheimer activity in 6 months young APP/PS1 double mutant-transgenic mouse model assessed as amyloid beta40 levels in hippocampus at 2 mg/kg, ip administered thrice a week for 4 weeks by ELISA; assay type: functional, organism-based
Method in brief: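 Male APP/PS1 mice received 2 mg/kg i.p. in saline (or vehicle), three times weekly for 4 weeks. After the behavioral tests, hippocampus was collected and Aβ40 and Aβ42 were measured with a specific ELISA kit. Mean ± SEM, n = 7 mice per group; one-way ANOVA with Bonferroni post hoc.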

[12] = test system: Mus musculus; test: (§3) Antialzheimer activity in 6 months young APP/PS1 double mutant-transgenic mouse model assessed as postsynaptic potential in CA3 region of hippocampus at 2 mg/kg, ip administered thrice a week for 4 weeks followed by stimulation with 1 to 10 uA EPSP by fluorescence microscopy based electrophysiology method (reference value: 0.269 +/- 0.072 mV/ms); assay type: functional
Method in brief: (§4)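 Hippocampal slices from male APP/PS1 mice given 2 mg/kg i.p. in saline (or saline alone), three times per week for 4 weeks. Input–output curves were built from evoked fEPSP slopes and fiber volley amplitudes, with values taken at the maximum current intensity. Mean ± SEM of 9 slices from 3 mice per group; two-way ANOVA with Bonferroni post hoc.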

[13] = test system: Mus musculus; test: as §3, with “fiber volley amplitude” for “postsynaptic potential”, “0.719” for “0.269”, “0.175” for “0.072”; assay type: functional; method in brief: as §4
[14] = test system: Mus musculus; test: Antialzheimer activity in 11 months old APP/PS1 double mutant-transgenic mouse model assessed as time interval at which EPSP-evoked calcium-dependent vesicle release in CA3 region of hippocampus causing short-term plasticity at 2 mg/kg, ip administered thrice a week for 4 weeks measured at 10 ms interval by fluorescence microscopy based electrophysiology method (reference value: 2.05 +/- 0.2 ms); assay type: functional
Method in brief: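 Paired-pulse facilitation in hippocampal slices from male APP/PS1 mice dosed i.p. with 2 mg/kg in saline (or vehicle), three times per week for 4 weeks. Two EPSPs were evoked at intervals of 10–200 ms, and the index is the R2/R1 fEPSP slope ratio. Mean ± SEM of 9 slices from 3 mice per group; two-way ANOVA with Bonferroni post hoc.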

[15] = test system: Mus musculus; test: as §3, with “11” for “6”, “old” for “young”, “0.293” for “0.269”, “0.105” for “0.072”; assay type: functional; method in brief: as §4
[16] = test system: Mus musculus; test: as §3, with “11” for “6”, “old” for “young”, “fiber volley amplitude” for “postsynaptic potential”, “0.826” for “0.269”, “0.169” for “0.072”; assay type: functional; method in brief: as §4
[17] = test system: Mus musculus; test: Antialzheimer activity in 11 months old APP/PS1 double mutant-transgenic mouse model assessed as theta burst induced-long term potentiation in CA3 region of hippocampus at 2 mg/kg, ip administered thrice a week for 4 weeks by fluorescence microscopy based electrophysiology method (reference value: 83.9 +/- 21.1 %); assay type: functional
[18] = test system: Mus musculus; test: Neuroprotective activity in 6 months young APP/PS1 double mutant-transgenic mouse model assessed as decrease in 4-hydroxy-2-nonenal levels in hippocampus at 2 mg/kg, ip administered thrice a week for 4 weeks by Hoechst staining based immunofluorescence analysis; assay type: functional, organism-based
Method in brief: (§5)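 Hippocampal 4-hydroxy-2-nonenal was assessed by immunofluorescence with Hoechst counterstain in male APP/PS1 mice given 2 mg/kg i.p. in saline (or vehicle), three times weekly for 4 weeks. Mean ± SEM, n = 4 mice per group; one-way ANOVA with Bonferroni post hoc.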

[19] = test system: Mus musculus; test: Neuroprotective activity in 11 months old APP/PS1 double mutant-transgenic mouse model assessed as decrease in 4-hydroxy-2-nonenal levels in hippocampus at 2 mg/kg, ip administered thrice a week for 4 weeks by Hoechst staining based immunofluorescence analysis; assay type: functional, organism-based; method in brief: as §5
[20] = test system: Mus musculus; test: Cognitive enhancing effect in 6 months young APP/PS1 double mutant-transgenic mouse model assessed as effect on time spent on moving along the field at 2 mg/kg, ip administered thrice a week for 4 weeks by LOF test; assay type: functional, organism-based
Method in brief: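 Open-field locomotor test in male APP/PS1 mice after 2 mg/kg i.p. in saline (or vehicle), three times per week for 4 weeks. Read-outs were time spent moving and number of crossings of the central area of a transparent cage. Mean ± SEM, n = 7 per group; one-way ANOVA with Bonferroni post hoc.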

Structure (SMILES) | IC50 [1] | IC50 [2] | Ratio IC50 [3] | IC50 [4] | Papp [5] | Drug uptake [6] | concentration at 336 h [7] | concentration at 336 h [8] | Activity [9] | Activity [10] | Activity [11] | Activity [12] | Activity [13] | Time [14] | Activity [15] | Activity [16] | Activity [17] | Activity [18] | Activity [19] | Activity [20]
COc1cc(CNC(=O)Cc2cn(CCCCC3=CC4Cc5nc6cc(Cl)ccc6c(N)c5C(C3)C4)nn2)ccc1O (stereo not given) | 1.06 nM | 7.3 nM | 6.9 | 92000 nM | 8.8 ×10⁻⁶ cm/s | Active | 18900 ng/g | 35600 ng/mL | 13 | 7 | inactive | 0.296 mV/ms | 0.738 mV/ms | 1.96 ms | 0.652 mV/ms | 1.039 mV | 111% | inactive | Active | inactive
COc1cc(CNC(=O)CCCCCCNc2c3c(nc4cc(Cl)ccc24)CC2C=C(C)CC3C2)ccc1O (stereo not given) | 0.77 nM | 30.6 nM | 39.7 | 55400 nM | 17.2 ×10⁻⁶ cm/s | Active | 1580 ng/g | < 3000 ng/mL | 14 | 13 | inactive | 0.262 mV/ms | 0.399 mV/ms | 2.32 ms | 0.545 mV/ms | 0.808 mV | 124.3% | inactive | Active | inactive
